Experimental data: ChEMBL document CHEMBL4680083, “Identification of Tricyclic Agonists of Sphingosine-1-phosphate Receptor 1 (S1P) Employing Ligand-Based Drug Design” (J Med Chem, 2016)
Activity calls are given as the source filed them. The calls are words filed in the database; no cut-off is given here.

Tests used:
[1] = biological target: T1, Sphingosine 1-phosphate receptor 1 (Homo sapiens, UniProt P21453); test: Agonist activity at human S1P1 expressed in CHO cell membranes assessed as stimulation of [35S]-GTPgamma-S binding measured after 45 mins by liquid scintillation counting method; design: species or system Cell membrane
T1 sequence (P21453 whole entry): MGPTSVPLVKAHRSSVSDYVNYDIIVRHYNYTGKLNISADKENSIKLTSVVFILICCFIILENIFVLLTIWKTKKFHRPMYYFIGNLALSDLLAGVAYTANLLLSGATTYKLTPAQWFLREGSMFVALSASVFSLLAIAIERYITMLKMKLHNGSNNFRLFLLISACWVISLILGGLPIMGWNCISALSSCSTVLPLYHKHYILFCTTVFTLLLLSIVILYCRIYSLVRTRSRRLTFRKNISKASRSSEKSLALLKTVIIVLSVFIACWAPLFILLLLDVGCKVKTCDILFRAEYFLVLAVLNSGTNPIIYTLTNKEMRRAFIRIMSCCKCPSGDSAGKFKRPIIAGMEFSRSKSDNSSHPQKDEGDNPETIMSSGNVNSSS
Summary of the method: (§1)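 S1P1/CHO cell membranes at 3 μg protein/well with 3-fold compound dilutions. [35S]GTPγS 0.2 nM final, 45 min at room temperature. Filter-plate capture, water washes, scintillation counting. EC50 taken at 50% of each compound's own Ymax.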

Rattus norvegicus [2] = test: Reduction in circulating lymphocytes count in Lewis rat blood at 1 mg/kg, po measured at 4 hrs by hematology analyzer based analysis; format: functional; design: scale not given: the % may be the effect or the level left
Summary of the method: (§2)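 Lewis rats were given an oral dose as a solution or suspension in PEG300, with controls receiving vehicle only. Blood was taken by retro-orbital bleeding under isoflurane at 4 and 24 h. Lymphocytes were counted on a hematology analyzer. Reduction is relative to the vehicle group, averaged over the animals in each group (n = 3−4).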

Rattus norvegicus [3] = test: Reduction in circulating lymphocytes count in Lewis rat blood at 1 mg/kg, po measured at 24 hrs by hematology analyzer based analysis; format: functional; design: scale not given: the % may be the effect or the level left; summary of the method: as §2
[4] = Plasma concentration in Lewis rat at 1 mg/kg, po measured at 24 hrs; format: ADME, organism-based; conditions: Lewis, plasma
Summary of the method: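 Lewis rats received a single oral 1.0 mg/kg dose as solution or suspension in PEG300. Blood was drawn retro-orbitally under isoflurane at 4 h and 24 h, within the blood lymphocyte reduction study. n = 3−4 per group, group mean reported.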

[5] = Ratio of plasma concentration in Lewis rat at 1 mg/kg, po measured at 4 hrs to plasma concentration in Lewis rat at 1 mg/kg, po measured at 24 hrs; format: ADME, organism-based; conditions: in vivo
[6] = biological target: T1, Sphingosine 1-phosphate receptor 1; test: Agonist activity at human S1P1 assessed as stimulation of cAMP accumulation; format: functional
[7] = biological target: Sphingosine 1-phosphate receptor 1 (Rattus norvegicus, UniProt P48303); test: Agonist activity at rat S1P1 expressed in CHO cell membranes assessed as stimulation of [35S]-GTPgamma-S binding measured after 45 mins by liquid scintillation counting method; design: species or system Cell membrane; summary of the method: as §1
Sequence of Sphingosine 1-phosphate receptor 1 (Rattus norvegicus, UniProt P48303) (P48303 whole entry): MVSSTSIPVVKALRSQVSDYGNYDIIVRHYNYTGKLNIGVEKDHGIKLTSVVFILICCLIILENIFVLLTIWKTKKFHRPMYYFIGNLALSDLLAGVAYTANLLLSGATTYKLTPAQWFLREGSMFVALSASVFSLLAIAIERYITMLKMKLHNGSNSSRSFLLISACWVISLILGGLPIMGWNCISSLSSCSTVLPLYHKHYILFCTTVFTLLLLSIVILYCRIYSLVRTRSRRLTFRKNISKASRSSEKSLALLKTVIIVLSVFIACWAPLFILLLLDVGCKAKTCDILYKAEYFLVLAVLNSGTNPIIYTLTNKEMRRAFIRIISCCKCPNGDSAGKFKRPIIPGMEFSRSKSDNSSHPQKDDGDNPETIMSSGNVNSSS

[8] = Protein binding in human assessed as bound fraction; format: ADME; conditions: read-out: PB (converted)
[9] = Protein binding in monkey assessed as bound fraction; format: ADME, Macaca mulatta; conditions: rhesus monkey; read-out: PB (converted)
[10] = biological target: Voltage-gated inwardly rectifying potassium channel KCNH2 (Homo sapiens, UniProt Q12809); test: Inhibition of human ERG by patch clamp assay
Sequence of Voltage-gated inwardly rectifying potassium channel KCNH2 (Q12809 whole entry): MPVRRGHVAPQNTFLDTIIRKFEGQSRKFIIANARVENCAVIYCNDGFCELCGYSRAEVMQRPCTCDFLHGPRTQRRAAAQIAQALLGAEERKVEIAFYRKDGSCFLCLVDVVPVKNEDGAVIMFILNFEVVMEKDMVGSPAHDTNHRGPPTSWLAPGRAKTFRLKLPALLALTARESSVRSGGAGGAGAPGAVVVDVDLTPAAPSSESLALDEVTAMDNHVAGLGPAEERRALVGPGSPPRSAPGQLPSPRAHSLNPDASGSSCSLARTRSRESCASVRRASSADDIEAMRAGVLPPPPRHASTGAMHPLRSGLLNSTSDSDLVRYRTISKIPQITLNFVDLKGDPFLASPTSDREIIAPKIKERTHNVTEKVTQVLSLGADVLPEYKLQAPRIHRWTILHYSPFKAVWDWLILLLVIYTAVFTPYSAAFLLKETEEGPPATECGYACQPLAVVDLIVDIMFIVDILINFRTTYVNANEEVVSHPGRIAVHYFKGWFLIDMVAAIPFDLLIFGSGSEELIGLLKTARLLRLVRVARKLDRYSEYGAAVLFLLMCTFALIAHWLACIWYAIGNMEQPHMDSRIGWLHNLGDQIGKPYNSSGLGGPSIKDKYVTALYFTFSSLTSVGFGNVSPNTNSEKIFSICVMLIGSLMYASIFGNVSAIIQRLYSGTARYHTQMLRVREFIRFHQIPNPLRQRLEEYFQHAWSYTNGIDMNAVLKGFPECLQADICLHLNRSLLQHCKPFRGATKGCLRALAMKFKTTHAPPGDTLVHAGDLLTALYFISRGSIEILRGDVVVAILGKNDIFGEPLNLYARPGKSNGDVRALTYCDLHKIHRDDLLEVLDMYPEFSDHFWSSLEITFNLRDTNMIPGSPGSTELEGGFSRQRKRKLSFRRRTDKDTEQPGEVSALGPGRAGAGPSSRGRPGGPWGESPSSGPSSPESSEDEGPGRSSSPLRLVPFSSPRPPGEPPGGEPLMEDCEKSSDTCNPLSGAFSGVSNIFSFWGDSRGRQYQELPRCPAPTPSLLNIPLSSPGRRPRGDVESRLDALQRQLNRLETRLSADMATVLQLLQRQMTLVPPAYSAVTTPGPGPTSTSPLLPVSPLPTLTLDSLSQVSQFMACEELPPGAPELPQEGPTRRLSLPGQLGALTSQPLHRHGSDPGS

Homo sapiens = organism: Homo sapiens; test: Inhibition of sodium channel (unknown origin) assessed as reduction in 1 and 4 Hz-induced channel current at 10 uM by patch clamp technique relative to control
[11] = biological target: T2, Nuclear receptor subfamily 1 group I member 2 (Homo sapiens, UniProt O75469); test: Transactivation of PXR (unknown origin); format: ADME
T2 sequence (O75469 whole entry): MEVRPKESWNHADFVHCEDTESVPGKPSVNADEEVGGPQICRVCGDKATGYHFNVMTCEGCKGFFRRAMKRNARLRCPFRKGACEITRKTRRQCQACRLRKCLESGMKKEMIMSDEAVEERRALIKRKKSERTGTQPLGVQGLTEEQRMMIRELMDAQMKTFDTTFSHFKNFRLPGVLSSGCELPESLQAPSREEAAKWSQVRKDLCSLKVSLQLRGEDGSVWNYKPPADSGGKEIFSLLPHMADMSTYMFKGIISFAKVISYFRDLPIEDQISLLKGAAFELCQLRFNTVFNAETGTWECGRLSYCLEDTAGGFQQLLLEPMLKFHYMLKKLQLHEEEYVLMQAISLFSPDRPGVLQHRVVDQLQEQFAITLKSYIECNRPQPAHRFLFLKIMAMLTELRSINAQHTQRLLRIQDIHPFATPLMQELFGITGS

Cytochrome P450 3A4 = Cytochrome P450 3A4 (Homo sapiens, UniProt P08684); test: Inhibition of CYP3A4 (unknown origin) using 7-benzyloxy resorufin as substrate; format: ADME
Sequence of Cytochrome P450 3A4 (P08684 whole entry): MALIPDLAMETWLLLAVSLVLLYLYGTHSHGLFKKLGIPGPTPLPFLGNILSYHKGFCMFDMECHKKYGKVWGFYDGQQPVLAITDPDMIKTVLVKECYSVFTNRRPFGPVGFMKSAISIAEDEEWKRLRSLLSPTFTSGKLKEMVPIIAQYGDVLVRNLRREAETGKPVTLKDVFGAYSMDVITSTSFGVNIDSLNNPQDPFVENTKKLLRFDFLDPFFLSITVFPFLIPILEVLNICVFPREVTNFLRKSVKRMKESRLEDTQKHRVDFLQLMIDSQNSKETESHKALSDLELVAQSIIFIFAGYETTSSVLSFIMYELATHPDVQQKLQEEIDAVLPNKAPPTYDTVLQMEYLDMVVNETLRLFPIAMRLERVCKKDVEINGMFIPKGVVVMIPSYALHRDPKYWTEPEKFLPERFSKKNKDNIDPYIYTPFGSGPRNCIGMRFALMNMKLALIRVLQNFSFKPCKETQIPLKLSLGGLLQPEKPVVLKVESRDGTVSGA

Cytochrome P450 2C8 = biological target: T3, Cytochrome P450 2C8 (Homo sapiens, UniProt P10632); test: Inhibition of CYP2C8 (unknown origin); format: ADME
T3 sequence (P10632 whole entry): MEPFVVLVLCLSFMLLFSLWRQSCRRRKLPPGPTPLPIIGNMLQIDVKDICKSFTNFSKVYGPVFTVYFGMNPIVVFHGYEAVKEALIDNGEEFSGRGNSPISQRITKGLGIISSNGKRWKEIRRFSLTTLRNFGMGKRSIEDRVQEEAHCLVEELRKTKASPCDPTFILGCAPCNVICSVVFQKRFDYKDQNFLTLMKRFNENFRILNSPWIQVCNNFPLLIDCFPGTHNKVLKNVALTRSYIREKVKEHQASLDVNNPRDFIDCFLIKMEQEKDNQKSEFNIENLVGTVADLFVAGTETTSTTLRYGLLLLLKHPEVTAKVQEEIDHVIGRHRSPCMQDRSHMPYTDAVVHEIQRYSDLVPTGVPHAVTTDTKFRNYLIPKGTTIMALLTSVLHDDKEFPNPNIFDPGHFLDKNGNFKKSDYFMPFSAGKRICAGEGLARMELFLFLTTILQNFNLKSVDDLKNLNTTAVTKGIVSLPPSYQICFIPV

[12] = Metabolic stability in rat assessed as half-life; format: ADME
[13] = Metabolic stability in monkey assessed as half-life; format: ADME, Macaca mulatta; conditions: rhesus monkey
[14] = Cmax in mouse at 5 mg/kg, po or 2 mg/kg, iv; format: ADME, organism-based; design: dose 5 mg/kg; conditions: in vivo
[15] = Tmax in rat at 1 mg/kg, po or 1 mg/kg, iv; format: ADME, organism-based; conditions: in vivo
[16] = Half-life in rat at 1 mg/kg, po or 1 mg/kg, iv; format: ADME, organism-based; conditions: in vivo
[17] = Clearance in dog at 0.1 mg/kg, po or 0.1 mg/kg, iv; format: ADME, organism-based, Canis lupus familiaris; conditions: in vivo
[18] = Volume of distribution at steady state in rat at 1 mg/kg, po or 1 mg/kg, iv; format: ADME, organism-based; conditions: in vivo, read-out: Vdss
[19] = Volume of distribution at steady state in cynomolgus monkey at 0.5 mg/kg, po or 0.5 mg/kg, iv; format: ADME, organism-based, Macaca fascicularis; conditions: in vivo, read-out: Vdss
[20] = Volume of distribution at steady state in dog at 0.1 mg/kg, po or 0.1 mg/kg, iv; format: ADME, organism-based, Canis lupus familiaris; conditions: in vivo, read-out: Vdss
[21] = Oral bioavailability in cynomolgus monkey at 0.5 mg/kg; format: ADME, organism-based, Macaca fascicularis; conditions: in vivo
Rattus norvegicus [22] = test: Antiarthritic activity in Lewis rat model of Complete Freund's adjuvant-induced arthritis at 0.03 mg/kg, po QD administered for 21 days after CFA injection and measured weekly three times upto day 21 by water displacement plethysmometry; format: functional, organism-based; conditions: time 21.0 day
Summary of the method: (§3)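 Male Lewis rats, 200−225 g, n = 8 per group. Immunized at the tail base with 100 μL of 10 mg/mL ground Mycobacterium butyricum in incomplete Freund's adjuvant. Oral dosing once daily in PEG300 vehicle from the day of immunization for 21 days, at 0.03, 0.1 or 1.0 mg/kg. Dexamethasone 0.1 mg/kg PO QD as positive control. Paw volume by water displacement plethysmometry, day 7 to day 21.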

Rattus norvegicus [23] = test: Antiarthritic activity in Lewis rat model of Complete Freund's adjuvant-induced arthritis assessed as inhibition in paw swelling at 0.1 to 1 mg/kg, po qd administered for 21 days after CFA injection and measured weekly three times upto day 21 by water displacement plethysmometry; format: functional, organism-based; conditions: dose 0.1-1 mg/kg, time 21.0 day; summary of the method: as §3

With O=C(O)C1CN(Cc2ccc3c(c2)CCc2c-3noc2-c2onc(-c3ccccc3)c2C(F)(F)F)C1 the EC50 [1] was 0.59 nM, the Activity (Rattus norvegicus [2]) was 83% and the Activity (Rattus norvegicus [3]) was 80%. It also gave a concentration at 24 h [4] of 13 nM, a Ratio [5] of 4 and an EC50 [6] of 0.032 nM. The EC50 [7] was 0.31 nM, the fraction unbound [8] was 0.004 and the fraction unbound [9] was 0.005. The IC50 [10] was 2000 nM, the inhibition (Homo sapiens) was 12% and the EC50 [11] was > 50000 nM. For the same compound, the IC50 (Cytochrome P450 3A4) was > 40000 nM, the IC50 (Cytochrome P450 2C8) was 14000 nM and the half-life [12] was > 2 h. For the same compound, the half-life [13] was > 2 h, the Cmax [14] was 3600 nM and the Tmax [15] was 4 h. The half-life [16] was 7.9 h, the clearance [17] was 1.4 mL/min/kg and the Vd [18] was 4.8 L/kg. It also gave a Vd [19] of 3.6 L/kg, a Vd [20] of 2.5 L/kg and a bioavailability [21] of 80%. The Activity (Rattus norvegicus [22]) was “inactive” and the Activity (Rattus norvegicus [23]) was “Active”.
